Assay results taken from ChEMBL document CHEMBL1144229, “RCAI-17, 22, 24-26, 29, 31, 34-36, 38-40, and 88, the analogs of KRN7000 with a sulfonamide linkage: their synthesis and bioactivity for mouse natural killer T cells to produce Th2-biased cytokines” (Bioorg Med Chem, 2008).
Active and inactive are the calls of the source. The calls are words filed in the database; no cut-off is given here.

Experiments:
Type in all cases: functional, cell-based
[1] = tested on: T-cell; assay: Induction of IL4 production in C57BL/6 mouse natural killer T cells after 48 hrs by cytometric bead array
How it was run: (§1)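 Spleen cells (approx. 4 × 10⁵) from female C57BL/6 mice aged 6–8 weeks were cultured 48 h at 37 °C in humidified 5% CO₂. Medium was RPMI 1640 with 10% heat-inactivated FCS, 2 mM L-glutamine, penicillin/streptomycin and 10 mM Hepes, plus glycolipid at 2, 20 or 200 ng/mL. Supernatant IFN-γ, IL-4 and IL-13 were read by cytometric bead array with PE detection, interpolated from standard curves. Values are means of three wells.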

[2] = tested on: T-cell; assay: Induction of IL13 production in C57BL/6 mouse natural killer T cells after 48 hrs by cytometric bead array; how it was run: as §1
[3] = tested on: T-cell; assay: Induction of IFN-gamma production in C57BL/6 mouse natural killer T cells upto 200 ng/ml after 48 hrs by cytometric bead array relative to KRN7000; how it was run: as §1
[4] = tested on: T-cell; assay: Induction of IL4 production in C57BL/6 mouse natural killer T cells at 2 ng/ml after 48 hrs by cytometric bead array; how it was run: as §1
[5] = tested on: T-cell; assay: Induction of IL13 production in C57BL/6 mouse natural killer T cells at 2 ng/ml after 48 hrs by cytometric bead array; how it was run: as §1
[6] = tested on: T-cell; assay: Induction of IFN-gamma production in C57BL/6 mouse natural killer T cells after 48 hrs by cytometric bead array
How it was run: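 Spleen cells (about 4 × 10⁵) from female C57BL/6 mice aged 6–8 weeks, in RPMI 1640 with 10% heat-inactivated FCS, glutamine, antibiotics and Hepes, at 37 °C in 5% CO₂. Cells were stimulated with glycolipid at 2, 20 or 200 ng/mL for 48 h. Supernatant IFN-γ was measured by cytometric bead array on FACS against a kit standard curve. Mean of three wells.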

Row | SMILES | Activity [1] | Activity [2] | Activity [3] | Activity [4] | Activity [5] | Activity [6]
1 | CCCCCCCCCCCCCC[C@@H](O)[C@@H](O)[C@H](CO[C@H]1O[C@H](CO)[C@H](O)[C@H](O)[C@H]1O)NS(=O)(=O)c1ccc(C)cc1 | Active | Active | inactive |  |  | 
2 | CCCCCCCCCCCCCC[C@@H](O)[C@@H](O)[C@H](CO[C@H]1O[C@H](CO)[C@H](O)[C@H](O)[C@H]1O)NS(=O)(=O)c1ccc(NC(C)=O)cc1 | Active | Active | inactive | Active | Active | 
3 | CCCCCCCCCCCCCC[C@@H](O)[C@@H](O)[C@H](CO[C@H]1O[C@H](CO)[C@H](O)[C@H](O)[C@H]1O)NS(=O)(=O)c1cccc2ccccc12 | Active | Active | inactive |  |  | 
4 | CCCCCCCCCCCCCC[C@@H](O)[C@@H](O)[C@H](CO[C@H]1O[C@H](CO)[C@H](O)[C@H](O)[C@H]1O)NS(=O)(=O)c1ccc(-c2ccccc2)cc1 | Active | Active | inactive |  |  | 
5 | CCCCCCCCCCCCCC[C@@H](O)[C@@H](O)[C@H](CO[C@H]1O[C@H](CO)[C@H](O)[C@H](O)[C@H]1O)NC(=O)c1ccc(C)cc1 |  |  |  |  |  | inactive
6 | CCCCCCCCCCCCCCCCCCCCCCCC(=O)N[C@@H](CO[C@H]1O[C@H](CO)[C@H](O)[C@H](O)[C@H]1O)[C@H](O)[C@H](O)CCCCC | Active | Active |  |  |  | 
7 | CCCCCCCCCCCCCCCCS(=O)(=O)N[C@@H](CO[C@H]1O[C@H](CO)[C@H](O)[C@H](O)[C@H]1O)[C@H](O)[C@H](O)CCCCCCCCCCCCCC |  |  | inactive |  |  | 
8 | CCCCCCCCCCCCCCCCCC(=O)N[C@@H](CO[C@H]1O[C@H](CO)[C@H](O)[C@H](O)[C@H]1O)[C@H](O)[C@H](O)CCCCCCCCCCCCCC |  |  |  |  |  | Active
9 | CCCCCCCCCCCCCC[C@@H](O)[C@@H](O)[C@H](CC[C@H]1O[C@H](CO)[C@H](O)[C@H](O)[C@H]1O)NS(=O)(=O)c1ccc(C)cc1 | inactive | inactive |  |  |  | inactive
10 | CCCCCCCCCCCCCC[C@@H](O)[C@@H](O)[C@H](CO[C@H]1O[C@H](CO)[C@H](O)[C@H](O)[C@H]1O)NS(=O)(=O)c1cccc(C)c1 | Active | Active | inactive |  |  | 
11 | CCCCCCCCCCCCCCCCCCCCCCCCCC(=O)N[C@@H](CO[C@H]1O[C@H](CO)[C@H](O)[C@H](O)[C@H]1O)[C@H](O)[C@H](O)CCCCCCCCCCCCCC | Active | Active |  |  |  | 
12 | CCCCCCCCCCCCCC[C@@H](O)[C@@H](O)[C@H](CO[C@H]1O[C@H](CO)[C@H](O)[C@H](O)[C@H]1O)NS(=O)(=O)c1ccccc1C | Active | Active | inactive |  |  | 
13 | CCCCCCCCCCCCCC[C@@H](O)[C@@H](O)[C@H](CO[C@H]1O[C@H](CO)[C@H](O)[C@H](O)[C@H]1O)NS(=O)(=O)c1ccc(OC)cc1 | Active | Active | inactive |  |  | 
